SMILES strings stand for the structures. Values after ≈ are worked out from the molar mass of the structure shown.

This is an account of results in ChEMBL document CHEMBL4145471, “New 1,5 and 2,5-disubstituted tetrazoles-dependent activity towards surface barrier of Candida albicans” (Eur J Med Chem, 2018).

Holding throughout (type): functional
The test system of experiment [1] is Candida albicans. Kind of experiment: Ratio of MIC for Candida albicans ATCC 90028 in presence of ergosterol to MIC for Candida albicans ATCC 90028 in absence of ergosterol. Put shortly: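 MICs per modified M27-A3 in RPMI with or without ergosterol (final 400 µg/mL, dissolved in 10% DMSO/1% Tween 80 with heating). Inoculum 10³ CFU/mL; tetrazoles and itraconazole tested at 512–1 µg/mL, amphotericin B at 125–0.24 µg/mL. Plates were incubated at 35°C and read at 72 h; MIC was the lowest concentration with no visible growth. Run in triplicate on three days, geometric means.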

Experiment [2] concerns Candida albicans. Kind of experiment: Antifungal activity against Candida albicans ATCC 90028 at 0.5 ug/ml after 18 hrs relative to control. Put shortly:
(§1)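 Planktonic broth microdilution per M27-A3 in MOPS-buffered RPMI 1640 (pH 7.0), final inoculum 1.8×10^3 cells/mL, compounds 0.0313–16 µg/mL from 1600 µg/mL stocks in ethanol or DMSO. Incubated at 35°C without agitation; OD405 read at 18 and 48 h. % inhibition was derived from test, sterility (no inoculum) and solvent growth-control wells. Amphotericin B at 0.5 µg/mL served as the 100% control.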

The test system of experiment [3] is Candida albicans. Kind of experiment: Antifungal activity against Candida albicans ATCC 90028 at 0.5 ug/ml after 48 hrs relative to control. Put shortly: as §1
Experiment [4] has as its system Candida albicans. Kind of experiment: Antifungal activity against Candida albicans ATCC 90028 after 72 hrs in presence of ergosterol by M27-A3 microdilution method. The following applies: ATCC 90028, 72 h. Put shortly: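 Ergosterol-modified M27-A3 assay. Compounds at 512-1 µg/mL serially diluted in RPMI; the 10^3 CFU/mL inoculum is made in RPMI with ergosterol (dissolved in 10% DMSO/1% Tween 80, heated), giving 400 µg/mL ergosterol in the wells. Itraconazole and amphotericin B serve as controls. Plates at 35°C, read after 72 h. MIC is the lowest concentration without visible growth; triplicate on three days, geometric means.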
Background: Dilution methods test growth across graded concentrations, often in twofold steps.

For experiment [5], the system named is Candida albicans. As to the kind of experiment: Antifungal activity against Candida albicans ATCC 90028 after 72 hrs by M27-A3 microdilution method. The following applies: ATCC 90028, 72 h.
The test system of experiment [6] is Candida albicans. Kind of experiment: Antifungal activity against Candida albicans ATCC 90028 after 48 hrs by M27-A3 microdilution method. To be noted: ATCC 90028, 48 h.
Experiment [7] deals with Candida albicans. Kind of experiment: Antifungal activity against Candida albicans ATCC 90028 at 16 ug/ml after 18 hrs relative to control. Put shortly:
as §1

Experiment [8] has as its system Candida albicans. As to the kind of experiment: Antifungal activity against Candida albicans ATCC 90028 at 16 ug/ml after 48 hrs relative to control. Put shortly:
as §1

The test system of experiment [9] is Candida albicans. Kind of experiment: Antifungal activity against Candida albicans ATCC 90028 at 8 ug/ml after 18 hrs relative to control. Put shortly:
as §1

In experiment [10] the test system is Candida albicans. Kind of experiment: Antifungal activity against Candida albicans ATCC 90028 at 8 ug/ml after 48 hrs relative to control. Put shortly: as §1
Experiment [11] deals with Candida albicans. Kind of experiment: Antifungal activity against Candida albicans ATCC 90028 at 4 ug/ml after 18 hrs relative to control. Put shortly:
as §1

In experiment [12] the test system is Candida albicans. Kind of experiment: Antifungal activity against Candida albicans ATCC 90028 at 4 ug/ml after 48 hrs relative to control. Put shortly: as §1
In experiment [13] the test system is Candida albicans. As to the kind of experiment: Antifungal activity against Candida albicans ATCC 90028 at 2 ug/ml after 18 hrs relative to control. Put shortly: as §1
Experiment [14] deals with Candida albicans. Kind of experiment: Antifungal activity against Candida albicans ATCC 90028 at 2 ug/ml after 48 hrs relative to control. Put shortly: as §1
For experiment [15], the system named is Candida albicans. Kind of experiment: Antifungal activity against Candida albicans ATCC 90028 at 1 ug/ml after 18 hrs relative to control. Put shortly: as §1
The test system of experiment [16] is Candida albicans. As to the kind of experiment: Antifungal activity against Candida albicans ATCC 90028 at 1 ug/ml after 48 hrs relative to control. Put shortly: as §1
Experiment [17] has as its system Candida albicans. As to the kind of experiment: Antifungal activity against Candida albicans ATCC 90028 at 0.25 ug/ml after 18 hrs relative to control. Put shortly: (§2)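 Fluconazole (water stock, diluted in RPMI 1640) tested by CLSI M27-A3 broth microdilution against C. albicans ATCC 90028. Inoculum 1.8×10^3 cells/mL in RPMI 1640 buffered with MOPS, pH 7.0. Incubation at 35°C without agitation, read at 18 and 48 h. Growth by OD405 and visually; inhibition % calculated against solvent growth-control wells after subtracting sterility-control wells.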

Experiment [18] relates to Candida albicans. Kind of experiment: Antifungal activity against Candida albicans ATCC 90028 at 0.25 ug/ml after 48 hrs relative to control. Put shortly:
as §2

For experiment [19], the system named is Candida albicans. Kind of experiment: Antifungal activity against Candida albicans ATCC 90028 at 0.125 ug/ml after 18 hrs relative to control. Put shortly:
as §1

Experiment [20] concerns Candida albicans. As to the kind of experiment: Antifungal activity against Candida albicans ATCC 90028 at 0.125 ug/ml after 48 hrs relative to control. Put shortly: as §1
For experiment [21], the system named is Candida albicans. As to the kind of experiment: Antifungal activity against Candida albicans ATCC 90028 at 0.0625 ug/ml after 18 hrs relative to control.
The subject of experiment [22] is Candida albicans. As to the kind of experiment: Antifungal activity against Candida albicans ATCC 90028 at 0.0625 ug/ml after 48 hrs relative to control. Put shortly:
as §1

Experiment [23] relates to Candida albicans. Kind of experiment: Antifungal activity against Candida albicans ATCC 90028 at 0.0313 ug/ml after 18 hrs relative to control.
Experiment [24] concerns Candida albicans. Kind of experiment: Antifungal activity against Candida albicans ATCC 90028 at 0.0313 ug/ml after 48 hrs relative to control.
In experiment [25] the test system is Candida albicans. As to the kind of experiment: Fungicidal activity against Candida albicans ATCC 90028 at 16 ug/ml after 48 hrs by M27-A3 microdilution method. Put shortly:
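After 48 h at 35°C in M27-A3 microdilution plates (compound at 16 µg/mL), 50 µL aliquots from treated and solvent-control wells were diluted 10^4 in PBS and plated on drug-free Sabouraud dextrose agar, then incubated 48 h at 35°C. Reduction R = lg CFU/mL control − lg CFU/mL treated; R ≥ 3 defined as fungicidal.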

Consider `CCC(C)n1ncn(-c2ccc(N3CCN(c4ccc(OCC5COC(Cn6cncn6)(c6ccc(Cl)cc6Cl)O5)cc4)CC3)cc2)c1=O` (stereo not drawn) [ITRACONAZOLE], for which the Ratio in the experiment on Candida albicans [1] is reported as 2.

As usually defined, the MIC is the least concentration at which growth counts as inhibited. For `C[C@@H]1[C@H](O)[C@@H](C)/C=C/C=C/C=C/C=C/C=C/C=C/C=C/[C@H](O[C@@H]2O[C@H](C)[C@@H](O)[C@H](N)[C@@H]2O)C[C@@H]2O[C@](O)(C[C@@H](O)C[C@@H](O)[C@H](O)CC[C@@H](O)C[C@@H](O)CC(=O)O[C@H]1C)C[C@H](O)[C@H]2C(=O)O` [AMPHOTERICIN B], the Activity in the experiment with Candida albicans [2] and in the experiment with Candida albicans [3] was 100% throughout. Also, the values for the MIC in the experiment on Candida albicans [4] and in the experiment with Candida albicans [5] were 0.24 µg/mL and 0.03 µg/mL (≈ 0.0325 µM), respectively.

`OC(Cn1cncn1)(Cn1cncn1)c1ccc(F)cc1F` [FLUCONAZOLE] gave a minimum inhibitory concentration (MIC) against Candida albicans [6] of 0.25 µg/mL (≈ 0.816 µM).

For the molecule `CCOC(=O)CCn1nnc(-c2ccc(C)cc2)n1`, the Activity in the experiment on Candida albicans [7] came to 99.98%; in the experiment with Candida albicans [8] it was 99.37%; in the experiment with Candida albicans [9] it was 99.61%; in the experiment with Candida albicans [10], 99.14%; in the experiment with Candida albicans [11], 98.99%; in the experiment on Candida albicans [12], 98.95%. For the same molecule, the Activity was 98.19% in the experiment on Candida albicans [13]; 98.95% in the experiment on Candida albicans [14]; 45.15% in the experiment with Candida albicans [15]; 96.34% in the experiment with Candida albicans [16]; 99.07% with Candida albicans [2]; 99.16% in the experiment with Candida albicans [3]. Moreover, the Activity in the experiment with Candida albicans [17] is recorded as 98.38%; with Candida albicans [18], 98.95%; with Candida albicans [19], 99.76%; in the experiment on Candida albicans [20] it was 98.72%; with Candida albicans [21], 99.51%; in the experiment with Candida albicans [22] it was 98.79%. Besides, the Activity was 99.31% in the experiment on Candida albicans [23], 98.81% in the experiment on Candida albicans [24] and -0.23 log10CFU/ml in the experiment with Candida albicans [25].

For the molecule `CCOC(=O)CCn1nnc(-c2ccc(Cl)cc2)n1`, the Activity came to 100% in the experiment on Candida albicans [7]; 98.78% in the experiment on Candida albicans [8]; 97.97% in the experiment on Candida albicans [9]; 98.86% with Candida albicans [10]; 99.85% in the experiment on Candida albicans [11]; 99.07% in the experiment on Candida albicans [12]. Also, the Activity with Candida albicans [13] is given as 99.74%; in the experiment with Candida albicans [14], 99.12%; in the experiment with Candida albicans [15], 84.36%; in the experiment with Candida albicans [16], 98.78%; in the experiment with Candida albicans [2], 98.32%; in the experiment with Candida albicans [3] it was 99%. In addition, the Activity in the experiment with Candida albicans [17] worked out at 99.95%; in the experiment with Candida albicans [18] it was 98.87%; in the experiment on Candida albicans [19], 99.92%; in the experiment with Candida albicans [20], 98.85%; in the experiment on Candida albicans [21], 99.88%; in the experiment on Candida albicans [22], 98.8%. Also, the Activity worked out at 99.32% with Candida albicans [23], 99.14% in the experiment on Candida albicans [24] and 0.29 log10CFU/ml in the experiment on Candida albicans [25].
